ERp5 inh – inhibitors of ERp5-driven insulin aggregation, primary screen, biochemical, turbidity, absorbance 650 nm, single point; Protein disulfide-isomerase A6 (Homo sapiens), Q15084; 90 min; inhibition, % at 9.99 µM; hit rate 0.05% among 350,000; AID 651711, 2012;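 active = mean replicate inhibition above about 25%, with every replicate also reaching it, limit read from the data, passing the limit was not always enough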
PglD inh – C. jejuni PglD acetyltransferase inhibitors, primary screen, biochemical, DTNB colorimetric, single point | UDP-N-acetylbacillosamine N-acetyltransferase PglD (Campylobacter jejuni) | purified PglD enzyme, DTNB colorimetric CoA detection | inhibition, % at 12.5 µM | hit rate 0.098% among 360,000 | AID 602405, 2012; in the data active = inhibition above about 16%, passing the limit was not always enough
IMP-1 inh-1 – IMP-1 metallo-beta-lactamase inhibitors, primary screen, biochemical, epi-absorbance readout, Pseudomonas aeruginosa enzyme. metallo-beta-lactamase IMP-1 (Pseudomonas aeruginosa). inhibition, % at 5.6 µM. purified IMP-1, nitrocefin hydrolysis, epi-absorbance fluorescence. hit rate 0.45% among 290,000;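 active = inhibition above the mean plus 3 SD of all compounds in the same screening run, cut at about 4.5% in these data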;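 also: 0% = IMP-1 with DMSO and 100% = DMSO wells lacking enzyme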
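Test system: recombinant IMP-1 enzyme, purified / Medium: HEPES buffer pH 7.1 with ZnSO4 and Brij 35 / Doses: single dose, 5.6 µM / Times: 25 °C, 15 min preincubation, 25 min reaction / Detection: Epi-absorbance via hydrolysed-nitrocefin quenching of white-plate fluorescence, 480/530 nm, EDTA stop / Evaluation: percent inhibition from optical density relative to buffer-blank wells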
VIM-2 inh – VIM-2 metallo-beta-lactamase inhibitors, primary screen, biochemical, epi-absorbance readout, Pseudomonas aeruginosa enzyme | purified VIM-2, nitrocefin hydrolysis, epi-absorbance fluorescence | inhibition, % at 5.6 µM | hit rate 0.89% among 290,000 | AID 1527, 2009;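 active = inhibition above the mean of all tested compounds plus 3 SD, cutoff set per screening run, cut at about 7.5% in these data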;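 also: red hydrolysis product quenches plate fluorescence so inhibitors raise well fluorescence; 0% = enzyme with DMSO and 100% = DMSO without enzyme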
PDI inh – inhibitors of human PDI, primary screen, biochemical, turbidity, single point, plate reader; Protein disulfide-isomerase (Homo sapiens), P07237; PDI insulin aggregation turbidity, A650, 90 min; inhibition, % at 10 µM; hit rate 0.052% among 350,000;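 active = mean inhibition across replicates of 30% or more, whatever share of single replicates reach that level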
Target sequence (P07237 whole entry, looked up): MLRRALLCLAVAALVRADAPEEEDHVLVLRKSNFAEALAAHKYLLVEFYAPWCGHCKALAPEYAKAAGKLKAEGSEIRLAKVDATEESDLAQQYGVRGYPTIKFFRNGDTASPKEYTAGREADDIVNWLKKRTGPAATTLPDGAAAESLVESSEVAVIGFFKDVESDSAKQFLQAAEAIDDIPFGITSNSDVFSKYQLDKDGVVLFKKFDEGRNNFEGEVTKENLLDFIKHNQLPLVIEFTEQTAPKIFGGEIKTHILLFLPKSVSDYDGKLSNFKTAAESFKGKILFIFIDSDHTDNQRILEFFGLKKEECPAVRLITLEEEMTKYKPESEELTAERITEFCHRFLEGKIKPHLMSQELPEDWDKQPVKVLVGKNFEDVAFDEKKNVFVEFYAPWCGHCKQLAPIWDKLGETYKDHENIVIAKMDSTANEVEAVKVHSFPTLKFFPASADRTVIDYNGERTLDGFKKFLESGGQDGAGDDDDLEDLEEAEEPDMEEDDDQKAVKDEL
PvdQ inh – P. aeruginosa PvdQ acylase inhibitors, primary screen, biochemical, fluorescence, plate reader and imaging, single point. PvdQ acylase [Pseudomonas aeruginosa LESB58]. purified PvdQ acylase. inhibition, % at 10 µM. hit rate 0.063% among 340,000. AID 488965, 2010; in the data active = inhibition above about 30%, passing the limit was not always enough;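 also: 0% = vehicle neutral wells and 100% = reference inhibitor wells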
IMP-1 inh-2 – IMP-1 metallo-beta-lactamase inhibitors, confirmation, selectivity assay for selective VIM-2 inhibitor project, biochemical, epi-absorbance readout, triplicate; inhibition, % at 5.6 µM; purified IMP-1, nitrocefin hydrolysis, epi-absorbance fluorescence; shares compounds with VIM-2 inh; 1,300 tested, under 10 active; call rule not given here;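 also: 0% = enzyme with vehicle and 100% = vehicle without enzyme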
VIM-2 FRET inh – VIM-2 inhibitors in FRET format, confirmation, artefact control for selective VIM-2 inhibitor project, biochemical, epi-absorbance artifact exclusion | shares compounds with VIM-2 inh | hit rate 23% among 1,300 | purified VIM-2, CCF2 FRET substrate hydrolysis | inhibition, % at 5.6 µM;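 active = inhibition above the mean of all tested compounds plus 3 SD, cut at about 19% in these data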;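 also: 0% = VIM-2 plus DMSO and 100% = no enzyme wells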
TEM-1 inh – TEM-1 serine beta-lactamase inhibitors, counter-screen for VIM-2 inhibitor project, biochemical, epi-absorbance, HTS; shares compounds with VIM-2 inh; hit rate 3% among 1,300; inhibition, % at 5.6 µM; AID 1866, 2009; Purified TEM-1, nitrocefin hydrolysis, epi-absorbance fluorescence;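 active = inhibition above that campaign's mean inhibition plus 3 SD, cut at about 0.46% in these data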;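 also: 0% = TEM-1 with DMSO and 100% = TEM-1 with 100 µM potassium clavulanate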
VIM-2 confirm 2 – VIM-2 metallo-beta-lactamase inhibitors, confirmation, biochemical, epi-absorbance, hits shared with IMP-1 screen | purified VIM-2, nitrocefin hydrolysis | hit rate 96% among 1,300 | inhibition, % at 5.6 µM | shares compounds with VIM-2 inh | AID 2187, 2009;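 active = inhibition of the VIM-2 beta-lactamase enzyme above about 11% from the earlier first-round screen, limit read from the data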;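 also: 0% = VIM-2 with DMSO and 100% = buffer wells without enzyme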
* marks the source's active call; other numbers are inactive results; · = no result given. Most compounds without a hit are left out; they make up all but 1% or so of the library.

SMILES	ERp5 inh	PglD inh	IMP-1 inh-1	VIM-2 inh	PDI inh	PvdQ inh	IMP-1 inh-2	VIM-2 FRET inh	TEM-1 inh	VIM-2 confirm 2
Nc1nc(/C=C/c2cccnc2)nc(-c2ccccc2O)n1	-7	·	-1	23*	6	0	-3	-4	-7	60*
c1csc(Cc2nn3c(-c4n[nH]c5c4CCC5)nnc3s2)c1	·	0	0	13*	5	-9	-2	5	-7	22*
CCc1nc(Nc2ccncc2)c2oc3ccccc3c2n1	·	5	1	44*	6	-11	-3	2	-6	54*
COc1ccc(NC(=O)N2C[C@H](O)COC[C@@H]3O[C@@H](CC(=O)N4CCN(C)CC4)CC[C@H]32)cc1	1	-1	·	·	·	·	·	·	·	·
COC(=O)c1ccccc1NC1=C/C(=N\S(=O)(=O)c2ccc(C(=O)O)cc2)c2ccccc2C1=O	·	1	2	5	-14	3	·	·	·	·
COc1ccc(CN(C)C[C@@H]2Oc3ccc(NS(C)(=O)=O)cc3C(=O)N([C@H](C)CO)C[C@H]2C)cc1	1	4	·	·	·	·	·	·	·	·
C=CCn1c(SCC(=O)N2CCN(CCO)CC2)nc2sc3c(c2c1=O)CCC3	1	·	0	50*	1	-4	-3	1	-9	64*
Cc1cc(=O)n2c(-c3ccccc3C)n[nH]c2n1	·	-2	-1	0	10	-12	·	·	·	·
O=C(Nc1ccccc1)C1Cc2ccccc2CN1C(=O)c1ccco1 (stereo unspecified)	·	·	-1	2	1	-10	·	·	·	·
CCCNC(=O)C[C@H]1CC[C@@H]2[C@H](COc3ccc(NC(=O)NCCC)cc3C(=O)N2C)O1	-2	·	·	·	·	·	·	·	·	·
COCC(=O)N1CCC2(CC1)CN(C(=O)Cc1ccccc1)[C@H](CO)c1c2c2ccc(OC)cc2n1C	12	·	·	·	·	·	·	·	·	·
CCCNC(=O)c1ccc(N2CCC3(CC2)CC(c2ccccc2)=NO3)c(N)c1	18	1	2	3	-2	-3	·	·	·	·
COc1cnc(-c2ccccn2)nc1Oc1ccccc1Cl	·	1	-2	17*	14	-12	-4	-26	-4	46*
CCCc1cc(=O)oc2cc(OCC(=O)NCCCn3ccnc3)c(Cl)cc12	6	-1	-3	19*	3	-18	-3	-4	-6	30*
CCN(CC)CCCNC(=O)c1cc2c(Cl)nc3ccccc3c2s1	·	·	-1	22*	2	-21	-2	6	-6	32*
CCN1CCCC1CNC(=O)c1ccc2c(c1)NC(=O)/C(=C\c1ccc(OC)c(OC)c1)S2 (stereo unspecified)	-2	-3	1	21*	5	12	-4	14	-7	24*
C[C@@H]1CN([C@H](C)CO)C(=O)CCCn2cc(nn2)CO[C@@H]1CN(C)Cc1ccc(C(=O)Nc2ccccc2N)cc1	0	-4	·	·	·	·	·	·	·	·
O=C(Nc1cccc(N2C(=O)C3CCCCC3C2=O)c1)c1ccccc1 (stereo unspecified)	-1	-1	0	-3	-3	-9	·	·	·	·

Source: PubChem
